Reference: publication PMC3458564 (Nucleic Acids Research, 2012)
Structures can show the parent of a compound that is named as a salt.

Legend:
HCV NS3h [1] = target: T1, HCV NS3h (Hepatitis C virus genotype 1b, UniProt Q9WMX2); assay: NS3h molecular beacon-based helicase assay; assay type: biochemical; conditions: for IC50: n=3
HCV NS3h [2] = target: T1, HCV NS3h; assay: biochemical; assay type: binding; conditions: for Cy5-dT15-NS3h Binding % Inhibition (LOPAC screen): LOPAC samples at 100 µM, 100 µM
E. coli SSB = E. coli SSB (Escherichia coli, UniProt P0AGE0); assay: Escherichia coli SSB FP assay; assay type: binding
[3] = test system: HCV RLuc replicon in Huh7.5 cells; assay: HCV Renilla luciferase subgenomic replicon assay; assay type: cell-based; conditions: Hepatitis C virus, Huh7.5, 72 h, read-out: HCV replicon IC50 ± SD
[4] = Cell Titer-Glo cell viability assay; assay type: cell-based; conditions: human, Huh-7.5 cells
Procedure, shortened: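 Huh-7.5 cells carrying a stable HCV Renilla luciferase replicon, seeded at 10 000 cells/well, attached 4–5 h in DMEM with 10% FBS, glutamine, penicillin/streptomycin and non-essential amino acids. Test compound added in DMSO (0.5% final). Incubated 72 h at 37°C, 5% CO2. Cells washed, lysed by shaking in medium plus CellTiter-Glo, 30 min at 23°C. Luminescence read 1 s, normalized to DMSO-only. Triplicates.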

NS3h = target: T2, NS3h (Hepatitis C virus genotype 1b, UniProt Q9WMX2); assay: NS3h ATP hydrolysis; assay type: biochemical; conditions: preliminary
T2 sequence (Q9WMX2 1193-1657 limits assumed): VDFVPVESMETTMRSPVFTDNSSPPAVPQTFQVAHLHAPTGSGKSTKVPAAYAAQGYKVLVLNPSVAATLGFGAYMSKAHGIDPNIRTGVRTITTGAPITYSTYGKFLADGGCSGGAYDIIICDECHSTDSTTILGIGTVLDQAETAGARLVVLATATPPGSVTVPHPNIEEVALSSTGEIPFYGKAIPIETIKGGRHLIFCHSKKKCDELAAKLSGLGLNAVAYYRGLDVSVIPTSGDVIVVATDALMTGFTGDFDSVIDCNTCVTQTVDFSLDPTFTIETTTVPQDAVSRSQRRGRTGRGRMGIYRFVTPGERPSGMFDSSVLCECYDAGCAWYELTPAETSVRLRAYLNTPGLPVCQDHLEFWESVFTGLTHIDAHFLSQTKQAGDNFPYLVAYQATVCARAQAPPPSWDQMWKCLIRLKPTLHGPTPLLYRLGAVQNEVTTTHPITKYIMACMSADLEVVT

SSB = SSB (Escherichia coli, UniProt P0AGE0 1-178); assay: fluorescence polarization
[5] = NS3h helicase assays DNA IC50 ± SD, DNA substrate
[6] = NS3h helicase assays RNA IC50 ± SD, RNA substrate

E. coli SSB, sequence (P0AGE0 2-178 limits assumed): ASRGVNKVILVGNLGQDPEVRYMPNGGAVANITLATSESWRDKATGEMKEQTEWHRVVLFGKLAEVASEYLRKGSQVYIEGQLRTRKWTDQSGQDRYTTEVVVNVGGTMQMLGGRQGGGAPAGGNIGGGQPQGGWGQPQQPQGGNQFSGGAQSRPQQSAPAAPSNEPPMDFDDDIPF
SSB, sequence (P0AGE0 whole entry): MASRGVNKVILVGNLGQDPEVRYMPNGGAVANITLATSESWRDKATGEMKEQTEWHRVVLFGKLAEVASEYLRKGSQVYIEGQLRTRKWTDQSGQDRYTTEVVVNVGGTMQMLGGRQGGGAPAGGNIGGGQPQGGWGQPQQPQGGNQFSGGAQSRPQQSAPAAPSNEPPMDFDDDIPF

With CCCN(CCCN(C)C)c1cc(/C=C2/Sc3ccccc3N2C)c2ccccc2[n+]1-c1ccccc1 [SYBR green I] as the molecule, how does the “effect on MBHA” value (HCV NS3h [1]) read?
The value was “inhibit”.

For Cc1ccc(C(=O)Nc2ccc(S(=O)(=O)O)c3cc(S(=O)(=O)O)cc(S(=O)(=O)O)c23)cc1NC(=O)c1cccc(NC(=O)Nc2cccc(C(=O)Nc3cc(C(=O)Nc4ccc(S(=O)(=O)O)c5cc(S(=O)(=O)O)cc(S(=O)(=O)O)c45)ccc3C)c2)c1 [Suramin, suramin sodium salt], which IC50 (HCV NS3h [2]) is on record?
The IC50 was 3.6 ± 0.3 µM.

What about the “Cy5-dT15-NS3h Binding % Inhibition (LOPAC screen)” value (HCV NS3h [2]) of the same molecule?
Its value is “more than 60%”.

And the IC50 (E. coli SSB)?
Its IC50 is 0.3 µM.

What about the IC50 (HCV NS3h [1]; [5]) of the same molecule?
The IC50 was 3.7 ± 0.7 µM.

What about the IC50 (HCV NS3h [1]; [6]) of the same molecule?
The IC50 was 8.9 ± 2 µM.

And the IC50 [3]?
The IC50 was 38 ± 9.3 µM.

And the CC50 at 72 h [4]?
Its CC50 at 72 h is > 50 µM.

Which “effect on FP-based NS3h binding assay” value (HCV NS3h [2]) does the source give for CN1CCN(c2ccc3[nH]c(-c4ccc5[nH]c(-c6ccc(O)cc6)nc5c4)nc3c2)CC1 [H33258] here?
Its value is “increased polarization”.

With CN1/C(=C/C=C/c2cc[n+](CCC[N+](C)(C)C)c3ccccc23)Sc2ccccc21.[I-].[I-] [TO-PRO3] as the molecule, how does the “effect on FP-based NS3h binding assay” value (HCV NS3h [2]) read?
The value was “increased polarization”.

Which “effect on MBHA” value (HCV NS3h [1]) does the source give for Cn1cc(NC(=O)c2cc(NC(=O)CN=C(N)N)cn2C)cc1C(=O)NCCC(=N)N [netropsin] here?
Its value is “inhibit”.

Which IC50 (HCV NS3h [2]) does the source give for O=C(O)C1=CC(=C(c2ccc(O)c(C(=O)O)c2)c2ccc(O)c(C(=O)O)c2)C=CC1=O [ATA, aurintricarboxylic acid] here?
Its IC50 is 1.4 ± 0.1 µM.

And the “Cy5-dT15-NS3h Binding % Inhibition (LOPAC screen)” value (HCV NS3h [2])?
The value was “more than 60%”.

What about the IC50 (E. coli SSB) of the same molecule?
The IC50 was 1 ± 0.1 µM.

And the IC50 (HCV NS3h [1]; [5])?
The IC50 was 0.6 ± 0.1 µM.

And the IC50 (HCV NS3h [1]; [6])?
The IC50 was 0.8 ± 0.2 µM.

What about the IC50 [3] of the same molecule?
Its IC50 is 98 ± 30 µM.

And the CC50 at 72 h [4]?
Its CC50 at 72 h is > 100 µM.

What about the “ability of NS3h to cleave ATP in the absence of DNA or RNA” value (NS3h) of the same molecule?
Its value is “inhibits”.

Which “effect on MBHA” value (HCV NS3h [1]) does the source give for CC(=O)NCC(=O)O.CC(=O)NCC(=O)O.N=C(N)c1ccc(N=NNc2ccc(C(=N)N)cc2)cc1 [berenil] here?
The value was “inhibit”.

With Nc1ccc2cc3ccc(N)cc3nc2c1 [proflavin] as the molecule, how does the “effect on MBHA” value (HCV NS3h [1]) read?
The value was “inhibit”.

With Nc1ncnc2c1ncn2[C@@H]1O[C@H](COP(=O)(O)CP(=O)(O)OP(=O)([O-])[O-])[C@H](O)C1O.[Li+].[Li+] (stereo partly drawn) [α,β-methylene ATP, alpha,beta-Methylene adenosine 5'-triphosphate dilithium] as the molecule, how does the “effect on FP-based NS3h binding assay” value (HCV NS3h [2]) read?
The value was “did not inhibit”.

Which “apparent K (half saturation)” value (SSB) does the source give for TTTTTTTTTTTTTTT (ssDNA) [Cy5-dT15] here?
The value was 9.6 ± 2 nM.
